Test results reported in ChEMBL document CHEMBL1123309, “Esters and lactones of phenolic amino carboxylic acids: prodrugs for iron chelation” (J Med Chem, 1986).
“And” between values parts separate entries of the source, which are not always exact repeats. Identical values can stand only once.

Tests used:
Mus musculus [1] = assay: BDF1 male mice were administered with 200 mg/kg ip and percent change in iron levels was determined in Feces; assay type: functional; details: route intraperitoneal
Outline: (§1)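 Male BDF1 mice made iron-overloaded by transfusion of washed, heat-treated (50 °C, 30 min) canine red cells. Dosing began 2 days after the last transfusion, once daily for 7 days, in distilled water or 2% Polysorbate 80 suspension. Daily group urine was collected. Pooled feces were digested in 1 N HCl (90 °C, 30 min). Liver and spleen were homogenized in saline. Iron was measured by atomic absorption and expressed as % change vs transfused controls.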

Mus musculus [2] = assay: BDF1 male mice were administered with 200 mg/kg ip and percent change in iron levels was determined in Liver; assay type: functional; details: route intraperitoneal; outline: as §1
Mus musculus [3] = assay: BDF1 male mice were administered with 200 mg/kg ip and percent change in iron levels was determined in Spleen; assay type: functional; details: route intraperitoneal; outline: as §1
Mus musculus [4] = assay: BDF1 male mice were administered with 200 mg/kg ip and percent change in iron levels was determined in Urine; assay type: functional; details: route intraperitoneal; outline: as §1
Mus musculus [5] = assay: BDF1 male mice were administered with 200 mg/kg po and percent change in iron levels was determined in Feces; assay type: functional
Outline: (§2)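 Hypertransfused male BDF1 mice (canine red cells, washed and heated at 50 °C for 30 min) were dosed orally for 7 days with compound in distilled water or a fine suspension with Polysorbate 80 (2% final). Daily group urine and pooled feces (1 N HCl digest, 90 °C, 30 min, triplicate) were collected, and liver and spleen were homogenized. Iron was measured by atomic absorption and reported as % change vs transfused control.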

Mus musculus [6] = assay: BDF1 male mice were administered with 200 mg/kg po and percent change in iron levels was determined in Liver; assay type: functional; outline: as §2
Mus musculus [7] = assay: BDF1 male mice were administered with 200 mg/kg po and percent change in iron levels was determined in Spleen; assay type: functional; outline: as §2
Mus musculus [8] = assay: BDF1 male mice were administered with 200 mg/kg poand percent change in iron levels was determined in Urine; assay type: functional; outline: as §2
Mus musculus [9] = assay: BDF1 male mice were administered with the compound and number of survivors was determined at a dose 200 mg/kg ip out of 10 tested; assay type: functional; details: route intraperitoneal
Outline: (§3)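 Male BDF1 mice were iron-loaded by transfusion of canine red cells. The cells were heparinised, washed twice in isotonic saline and heated at 50 °C for 30 min. Dosing started two days after the last transfusion, once daily for 7 consecutive days. Compounds were given in distilled water or as a fine aqueous suspension with Polysorbate 80 (2% final). Toxic signs were recorded daily and survivors counted per group.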

Mus musculus [10] = assay: BDF1 male mice were administered with the compound and number of survivors was determined at a dose 200 mg/kg peroral out of 10 tested; assay type: functional; details: route oral; outline: as §3
Mus musculus [11] = assay: BDF1 male mice were administered with 25 mg/kg orally and percent change in iron levels was determined in faeces; assay type: functional, Feces; details: dose 100 mg/kg; route intraperitoneal; in the assay text read “100 mg/kg intraperitoneally” for “25 mg/kg orally”
Mus musculus [12] = assay: BDF1 male mice were administered with 25 mg/kg orally and percent change in iron levels was determined in urine; assay type: functional; details: dose 100 mg/kg; route intraperitoneal; in the assay text read “100 mg/kg intraperitoneally” for “25 mg/kg orally”
Mus musculus [13] = assay: BDF1 male mice were administered with 200 mg/kg orally and percent change in iron levels was determined in faeces; assay type: functional, Feces; details: route oral; outline: as §1
Mus musculus [14] = assay: BDF1 male mice were administered with 200 mg/kg orally and percent change in iron levels was determined in liver; assay type: functional; details: route oral; outline: as §1
Mus musculus [15] = assay: BDF1 male mice were administered with 200 mg/kg orally and percent change in iron levels was determined in spleen; assay type: functional; details: route oral; outline: as §1
Mus musculus [16] = assay: BDF1 male mice were administered with 100 mg/kg orally and percent change in iron levels was determined in spleen; assay type: functional; details: route intraperitoneal, in the assay text read “intraperitoneally” for “orally”; outline: as §1
Mus musculus [17] = assay: BDF1 male mice were administered with the compound and number of survivors was determined at a dose 100 mg/kg intraperitoneally out of 10 tested; assay type: functional; details: route intraperitoneal; outline: as §3
[18] = Half life was determined at pH 10.5 in the presence of Fe(III) Half life was determined Titrimetrically; assay type: ADME; details: pH 7.5; in the assay text read “pH 7.5” for “pH 10.5”
Outline: (§4)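 Metal and chelator were each 5 × 10⁻⁴ M. Constant pH was held with 0.05 M NaOH. Hydrolysis rate came from base consumption, with first-order kinetics.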

[19] = First order rate constant was determined Titrimetrically) at pH 7.5 in the presence of Fe(III)
[20] = First order rate constant was determined Spectrophotometrically at pH 7.5 in the presence of Fe(III)
[21] = Half life was determined at pH 7.5 in the presence of Fe(III) Half life was determined Spectrophotometrically
[22] = Half life was determined in the presence of Fe(III) Spectrophotometrically; assay type: ADME
Outline: (§5)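 Iron(III)-promoted hydrolysis was followed spectrophotometrically in 50% aqueous methanol with Hepes buffer at pH 7.5 and 38 °C. Ester and ferric nitrate were each 1.7 × 10⁻⁴ M. The read-out was the rise in absorbance at 480 nm. Data were fitted by nonlinear least squares for consecutive first-order processes.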

[23] = Half life was determined in the presence of Fe(III) Titrimetrically; assay type: ADME; outline: as §4
[24] = First order rate constant was determined in the presence of Fe(3+) Spectrophotometrically; assay type: ADME; outline: as §5
[25] = First order rate constant was determined in the presence of Fe(3+) Titrimetrically; assay type: ADME; outline: as §4
Mus musculus [26] = assay: BDF1 male mice were administered with 200 mg/kg intraperitoneally and percent change in iron levels was determined in Feces; assay type: functional; details: route intraperitoneal; outline: as §1
Mus musculus [27] = assay: BDF1 male mice were administered with 200 mg/kg intraperitoneally and percent change in iron levels was determined in Spleen; assay type: functional; details: route intraperitoneal; outline: as §1
Mus musculus [28] = assay: BDF1 male mice were administered with 200 mg/kg intraperitoneally and percent change in iron levels was determined in Urine; assay type: functional; details: route intraperitoneal; outline: as §1
Mus musculus [29] = assay: BDF1 male mice were administered with 200 mg/kg intraperitoneally and percent change in iron levels was determined in liver; assay type: functional; details: route intraperitoneal; outline: as §1
Mus musculus [30] = assay: BDF1 male mice were administered with 200 mg/kg peroral and percent change in iron levels was determined in Liver; assay type: functional; details: route oral; outline: as §1
Mus musculus [31] = assay: BDF1 male mice were administered with 200 mg/kg peroral and percent change in iron levels was determined in Spleen; assay type: functional; details: route oral; outline: as §2
Mus musculus [32] = assay: BDF1 male mice were administered with 200 mg/kg peroral and percent change in iron levels was determined in Urine; assay type: functional; details: route oral; outline: as §2
Mus musculus [33] = assay: BDF1 male mice were administered with 200 mg/kg peroral and percent change in iron levels was determined in Feces; assay type: functional; details: route oral; outline: as §1
Mus musculus [34] = assay: BDF1 male mice were administered with 200 mg/kg peroral and number of survivors was determined out of 10 tested; assay type: functional; details: route oral; outline: as §3
Mus musculus [35] = assay: BDF1 male mice were administered with 200 mg/kg intraperitoneally and number of survivors was determined out of 10 tested; assay type: functional; details: route intraperitoneal; outline: as §3

SMILES: CC(C)(C)OC(=O)CN(CCN(CC(=O)OC(C)(C)C)Cc1ccccc1O)Cc1ccccc1O
- Iron change (Mus musculus [1]): -1%
- Iron change (Mus musculus [2]): 10%
- Iron change (Mus musculus [3]): -5%
- Iron change (Mus musculus [4]): -1%
- Iron change (Mus musculus [5]): -13%
- Iron change (Mus musculus [6]): 6%
- Iron change (Mus musculus [7]): 5%
- Iron change (Mus musculus [8]): -27%
- No. of survivors (Mus musculus [9]): 10
- No. of survivors (Mus musculus [10]): 10

SMILES: CCOC(=O)CN(CCN(CC(=O)OCC)Cc1ccccc1O)Cc1ccccc1O
- Iron change (Mus musculus [11]): 26%
- Iron change (Mus musculus [12]): 240%
- Iron change (Mus musculus [13]): -77%
- Iron change (Mus musculus [14]): -49% and -63%
- Iron change (Mus musculus [15]): -34%
- Iron change (Mus musculus [16]): 4%
- No. of survivors (Mus musculus [17]): 10
- No. of survivors (Mus musculus [10]): 8
- half-life [18]: 0.58 h
- 10E2 k1 [19]: 1.99 min⁻¹
- 10E2 k1 [20]: 1.14 min⁻¹
- half-life [21]: 1.01 h

SMILES: O=C1CN(CCN2CC(=O)Oc3ccccc32)c2ccccc2O1
- half-life [22]: 1.97 h
- half-life [23]: 1.19 h
- 10E2 k1 [24]: 0.587 min⁻¹
- 10E2 k1 [25]: 0.97 min⁻¹
- Iron change (Mus musculus [26]): -65%
- Iron change (Mus musculus [27]): -17%
- Iron change (Mus musculus [28]): 157%
- Iron change (Mus musculus [29]): -68%
- Iron change (Mus musculus [30]): -56%
- Iron change (Mus musculus [31]): -30%
- Iron change (Mus musculus [32]): 93%
- Iron change (Mus musculus [33]): -2%
- No. of survivors (Mus musculus [34]): 10
- No. of survivors (Mus musculus [35]): 8
